Results on one compound are retold here after ChEMBL document CHEMBL4811252, “Identification of novel 1,3-diaryl-1,2,4-triazole-capped histone deacetylase 6 inhibitors with potential anti-gastric cancer activity” (Eur J Med Chem, 2021).

Series [1] deals with MGC-803. The series can be described thus: Induction of apoptosis in human MGC803 cells assessed as viable cells at 4 uM measured after 48 hrs by Annexin-V FITC/PI staining based flow cytometry (reference value: 92.33%). The settings on record: read-out: Activity. The series is classed as functional.
The test system of series [2] is MGC-803. The series can be described thus: Antiproliferative activity against human MGC803 cells incubated for 72 hrs by MTT assay. In kind it is functional, cell-based. The settings on record: MGC-803, 72 h.
The test system of series [3] is MGC-803. The series can be described thus: Induction of apoptosis in human MGC803 cells assessed as viable cells at 8 uM measured after 48 hrs by Annexin-V FITC/PI staining based flow cytometry (reference value: 92.33%). In kind it is functional. The following applies: read-out: Activity.
Series [4] concerns the target T1, Protein deacetylase HDAC6 (Homo sapiens, UniProt Q9UBN7).
T1 sequence (Q9UBN7 whole entry): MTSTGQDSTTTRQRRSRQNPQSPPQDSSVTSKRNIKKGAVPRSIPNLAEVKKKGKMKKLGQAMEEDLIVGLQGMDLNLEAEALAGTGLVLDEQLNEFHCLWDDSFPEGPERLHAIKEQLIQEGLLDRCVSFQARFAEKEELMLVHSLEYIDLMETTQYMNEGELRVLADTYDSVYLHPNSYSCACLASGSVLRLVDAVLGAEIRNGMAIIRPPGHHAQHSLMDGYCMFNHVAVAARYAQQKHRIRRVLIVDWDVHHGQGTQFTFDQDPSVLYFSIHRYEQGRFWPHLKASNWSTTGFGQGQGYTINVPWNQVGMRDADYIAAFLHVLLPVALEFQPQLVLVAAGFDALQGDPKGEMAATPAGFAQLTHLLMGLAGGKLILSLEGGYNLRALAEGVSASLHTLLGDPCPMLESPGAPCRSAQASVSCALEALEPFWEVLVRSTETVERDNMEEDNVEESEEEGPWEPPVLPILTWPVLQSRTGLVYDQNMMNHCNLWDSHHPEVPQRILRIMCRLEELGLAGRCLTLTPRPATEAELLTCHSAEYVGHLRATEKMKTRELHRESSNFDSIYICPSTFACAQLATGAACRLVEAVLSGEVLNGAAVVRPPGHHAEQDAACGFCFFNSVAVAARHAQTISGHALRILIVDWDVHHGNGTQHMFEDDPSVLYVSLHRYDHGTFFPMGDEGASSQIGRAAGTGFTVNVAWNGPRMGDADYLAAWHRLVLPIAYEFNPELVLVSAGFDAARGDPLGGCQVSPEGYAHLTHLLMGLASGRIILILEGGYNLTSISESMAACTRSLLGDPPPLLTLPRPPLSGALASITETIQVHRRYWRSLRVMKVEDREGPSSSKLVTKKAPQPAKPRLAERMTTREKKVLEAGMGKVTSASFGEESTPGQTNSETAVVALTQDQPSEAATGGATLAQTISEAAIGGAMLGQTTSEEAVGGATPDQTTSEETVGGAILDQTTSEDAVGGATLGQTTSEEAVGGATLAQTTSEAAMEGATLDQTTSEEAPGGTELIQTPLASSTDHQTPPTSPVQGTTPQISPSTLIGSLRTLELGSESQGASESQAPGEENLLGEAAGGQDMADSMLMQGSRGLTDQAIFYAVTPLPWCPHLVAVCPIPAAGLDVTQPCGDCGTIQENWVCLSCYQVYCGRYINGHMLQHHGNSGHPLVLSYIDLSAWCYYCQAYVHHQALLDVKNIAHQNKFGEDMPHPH
The series can be described thus: Binding affinity to recombinant human HDAC6 by BLI assay.

The target of another series is Histone deacetylase 1 (Homo sapiens, UniProt Q13547). The series can be described thus: Inhibition of recombinant human HDAC1 using Z-(Ac)-Lys-AMC as substrate incubated for 40 mins by fluorescence based assay.
For series [5], the target named is T1, Protein deacetylase HDAC6. The series can be described thus: Inhibition of recombinant full length human HDAC6 expressed in baculovirus infected Sf9 cells using Z-(Ac)-Lys-AMC as substrate incubated for 40 mins by fluorescence based assay.
Series [6] is described as follows: Acute toxicity in C57BL/6 mouse assessed as change in body weight at 2 g/kg, po administered via gavage measured up to 14 days. The series is classed as organism-based. The settings on record: in vivo, 2000 mg/kg, 336 h, time <=14 day. In short, it runs like this: (§1)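 Mice aged 8-10 weeks, 20 females and 20 males, split into two groups: vehicle control (0.5% CMC-Na) or a single oral gavage dose of 2000 mg/kg. Animals were fed and observed normally for 14 days, recording body weight, mortality and behaviour. Heart, liver, spleen, lung and kidney sections were then fixed, embedded and H&E stained.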

The target of series [7] is T2, Protein deacetylase HDAC6 (Homo sapiens) (UniProt Q9UBN7).
T2 sequence (whole entry): T1 sequence (Q9UBN7 whole entry)
The settings on record: Sf9, dose 100.0 nM, time 40.0 min.

In series [8] the test system is MGC-803. The series can be described thus: Induction of apoptosis in human MGC803 cells assessed as necrotic cells at 8 uM measured after 48 hrs by Annexin-V FITC/PI staining based flow cytometry (reference value: 4.74%). In kind it is functional.
The nature of series [9]: Acute toxicity in C57BL/6 mouse assessed as heart tissue damage at 2 g/kg, po administered via gavage measured up to 14 days by HE staining based assay. In kind it is organism-based. The following applies: in vivo, 2000 mg/kg, 336 h, time <=14 day. An outline of the steps:
as §1

In series [10] the test system is MGC-803. The series can be described thus: Induction of apoptosis in human MGC803 cells assessed as increase in PARP expression after 48 hrs by Western blotting analysis. The settings on record: dose 2-8 µM. The series is classed as functional, cell-based. An outline of the steps:
(§2)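 MGC803 cells treated for 48 h, then lysed (0.1% SDS, 150 mM NaCl, 25 mM Tris-HCl, 1% deoxycholate, 1% NP-40, 1% PMSF). Protein quantified by BCA and resolved on 8–10% SDS-PAGE onto PVDF. Blocked in 5% milk, primary antibodies overnight at 4 °C, HRP secondary, ECL. GAPDH, total α-tubulin and H3 as references. Mean ± SD of three experiments.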

Series [11] is described as follows: Acute toxicity in C57BL/6 mouse assessed as spleen tissue damage at 2 g/kg, po administered via gavage measured up to 14 days by HE staining based assay. In kind it is organism-based. The settings on record: in vivo, 2000 mg/kg, 336 h, time <=14 day. In short, it runs like this:
as §1

The subject of series [12] is MGC-803. The series can be described thus: Induction of apoptosis in human MGC803 cells assessed as increase in caspase-9 expression after 48 hrs by Western blotting analysis. In kind it is functional, cell-based. The following applies: dose 2-8 µM. An outline of the steps:
as §2

In series [13] the target is T2, Protein deacetylase HDAC6 (Homo sapiens). The series can be described thus: Inhibition of HDAC6 in human MGC803 cells assessed as accumulation of acetylated alpha-tubulin level after 48 hrs by Western blotting analysis. In kind it is cell-based. The settings on record: MGC-803, dose 2-8 µM. In short, it runs like this:
as §2

Series [14] can be described thus: Acute toxicity in C57BL/6 mouse assessed as lung tissue damage at 2 g/kg, po administered via gavage measured up to 14 days by HE staining based assay. The series is classed as organism-based. The following applies: in vivo, 2000 mg/kg, 336 h, time <=14 day. An outline of the steps: as §1
A short description of series [15]: Acute toxicity in C57BL/6 mouse assessed as kidney tissue damage at 2 g/kg, po administered via gavage measured up to 14 days by HE staining based assay. The following applies: in vivo, 2000 mg/kg, 336 h, time <=14 day. The series is classed as organism-based. An outline of the steps: as §1
For another series, the target named is Histone deacetylase 2 (Homo sapiens, UniProt Q92769). The series can be described thus: Inhibition of HDAC2 (unknown origin).
In series [16] the test system is MGC-803. The series can be described thus: Induction of apoptosis in human MGC803 cells assessed as early apoptotic cells at 4 uM measured after 48 hrs by Annexin-V FITC/PI staining based flow cytometry (reference value: 0.19%). The series is classed as functional.
The target in the next series is Histone deacetylase 3 (Homo sapiens, UniProt O15379). The series can be described thus: Inhibition of HDAC3 (unknown origin).
Series [17] is described as follows: Acute toxicity in C57BL/6 mouse assessed as liver tissue damage at 2 g/kg, po administered via gavage measured up to 14 days by HE staining based assay. The series is classed as organism-based. The settings on record: in vivo, 2000 mg/kg, 336 h, time <=14 day. An outline of the steps: as §1

SMILES strings stand for the structures.

Sequence of Histone deacetylase 1 (Q13547 whole entry): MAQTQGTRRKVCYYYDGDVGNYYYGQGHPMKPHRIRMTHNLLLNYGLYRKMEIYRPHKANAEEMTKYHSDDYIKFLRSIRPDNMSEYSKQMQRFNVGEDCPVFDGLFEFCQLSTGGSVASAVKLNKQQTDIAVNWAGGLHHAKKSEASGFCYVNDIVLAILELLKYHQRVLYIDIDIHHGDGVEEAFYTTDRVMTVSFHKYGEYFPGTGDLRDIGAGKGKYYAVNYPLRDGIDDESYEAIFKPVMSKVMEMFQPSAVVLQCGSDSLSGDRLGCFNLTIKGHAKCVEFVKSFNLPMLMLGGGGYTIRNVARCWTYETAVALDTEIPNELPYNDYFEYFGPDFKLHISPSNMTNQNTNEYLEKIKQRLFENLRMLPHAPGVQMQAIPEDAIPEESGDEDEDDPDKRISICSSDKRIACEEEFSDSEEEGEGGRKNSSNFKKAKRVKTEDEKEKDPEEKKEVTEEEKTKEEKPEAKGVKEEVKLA
Sequence of Histone deacetylase 2 (Q92769 whole entry): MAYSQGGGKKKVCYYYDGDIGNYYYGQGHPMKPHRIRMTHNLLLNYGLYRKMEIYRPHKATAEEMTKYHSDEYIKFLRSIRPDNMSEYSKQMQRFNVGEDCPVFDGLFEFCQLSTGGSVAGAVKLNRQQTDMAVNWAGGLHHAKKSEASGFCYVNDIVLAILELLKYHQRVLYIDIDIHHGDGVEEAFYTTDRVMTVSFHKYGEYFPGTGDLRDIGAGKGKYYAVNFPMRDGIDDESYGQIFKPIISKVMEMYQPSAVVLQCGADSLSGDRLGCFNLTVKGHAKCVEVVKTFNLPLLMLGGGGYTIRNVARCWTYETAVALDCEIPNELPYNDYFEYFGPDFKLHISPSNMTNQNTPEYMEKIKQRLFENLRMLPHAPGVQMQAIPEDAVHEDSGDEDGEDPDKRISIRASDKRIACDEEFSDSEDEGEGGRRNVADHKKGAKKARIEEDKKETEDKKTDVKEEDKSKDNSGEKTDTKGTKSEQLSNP
Sequence of Histone deacetylase 3 (O15379 whole entry): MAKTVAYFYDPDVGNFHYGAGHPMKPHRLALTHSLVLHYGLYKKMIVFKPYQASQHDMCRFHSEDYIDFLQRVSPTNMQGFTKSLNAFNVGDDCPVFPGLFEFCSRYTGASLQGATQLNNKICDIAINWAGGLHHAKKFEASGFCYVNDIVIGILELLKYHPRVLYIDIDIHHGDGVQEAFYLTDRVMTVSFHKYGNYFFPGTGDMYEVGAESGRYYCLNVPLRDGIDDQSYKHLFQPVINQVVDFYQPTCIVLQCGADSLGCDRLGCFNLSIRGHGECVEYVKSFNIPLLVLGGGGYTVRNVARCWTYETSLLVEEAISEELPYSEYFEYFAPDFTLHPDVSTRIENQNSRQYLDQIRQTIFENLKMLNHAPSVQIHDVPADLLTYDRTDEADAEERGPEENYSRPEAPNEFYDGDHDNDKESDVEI

As to `Cc1ccc(-c2nc(CNc3ccc(C(=O)NO)cc3)n(-c3ccccc3)n2)s1`, the viability at 4 µM with MGC-803 [1] worked out at 79.3%. Besides, the concentration for half-maximal inhibition (IC50) in the series on MGC-803 [2] was 8450 nM; at Histone deacetylase 1 it was 3940 nM; in [5] it was 30.6 nM; against Histone deacetylase 2 it was 224 nM; at Histone deacetylase 3 it was 235 nM. For the same compound, the viability at 8 µM with MGC-803 [3] was 43.6%. For the same compound, the equilibrium dissociation constant (Kd) in [4] came out at 7.1 nM. Besides, the Activity result is “Non-Toxic” in [6]; 1.96% with MGC-803 [8]; “Non-Toxic” in series [9]; “Dose-Dependent Effect” with MGC-803 [10]; “Non-Toxic” in series [11]; “Dose-Dependent Effect” with MGC-803 [12]. Further, the Activity result in [14] is “Non-Toxic”; in series [15], “Non-Toxic”; in the series with MGC-803 [16] it was 2.95%; in series [17] it was “Non-Toxic”. Also, the inhibition is 79.7% in series [7] and “Dose-Dependent Effect” in series [13].
